According to ChEMBL document CHEMBL4622835, “A novel potent metal-binding NDM-1 inhibitor was identified by fragment virtual, SPR and NMR screening” (Bioorg Med Chem, 2020):

Tests used:
[1] = Inhibition of bacteria NMD-1
[2] = Binding affinity to recombinant bacteria NDM-1 (I31 to K268 residues)expressed in Escherichia coli BL21 (DE3) cells by SPR assay
In short: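 Tag-free NDM-1 at 50 µg/ml in pH 5.0 sodium acetate, amine-coupled to a CM7 chip (>8,000 RU). Biacore T200, 25 °C, 30 µL/min. Running buffer 10 mM Hepes pH 7.5, 150 mM NaCl, 100 µM ZnCl2, 2% DMSO (EDTA-2Na run without DMSO). Eight two-fold dilutions per compound. KD from a steady-state 1:1 fit, at least three runs.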

[3] = test system: Klebsiella pneumoniae; assay: Synergistic antibacterial activity against Klebsiella pneumoniae ATCC BAA-2470 cells expressing NDM-1 incubated for 20 to 24 hrs presence of meropenem by broth dilution method (Rvb >64 ug/ml); assay type: functional
In short: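 Broth microdilution in Mueller-Hinton broth, final inoculum about 5 × 10^5 CFU/mL. Test compound fixed at 100 µg/mL final (from 20 mg/mL DMSO stock). Meropenem in two-fold dilutions, 64 to 0.0625 µg/mL final. Plates held 20–24 h at 37 °C. MIC is the lowest meropenem concentration with no visible growth.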

[4] = Inhibition of recombinant bacteria NDM-1 (I31 to K268 residues) expressed in Escherichia coli BL21 (DE3) cells incubated for 20 mins using meropenem as substrate
In short: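 NDM-1 (12 nM) preincubated with inhibitor for 20 min at room temperature, then meropenem (100 µM) added. Final buffer 50 mM hepes pH 7.24 with 2% DMSO. Absorbance read at 300 nm at 30 °C. Duplicate wells, three repeats. IC50 taken from percent loss of activity against inhibitor concentration; L-captopril as positive control.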

[5] = Binding affinity to recombinant bacteria 15N labeled His-6-tagged NDM-1 (36 to 270 residues) expressed in Escherichia coli BL21 (DE3) cells by NMR analysis
In short: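 15N-labelled NDM-1 (0.11 mM or 0.165 mM) in 50 mM HEPES, 200 mM NaCl, pH 7.5, titrated with inhibitor from DMSO stock (20 mM or 50 mM). 1H-15N HSQC spectra recorded at 800 MHz, 298 K and 293 K. NDM-1:inhibitor mole ratios ran 1:0 to 1:15. Both di-Zn and apo (EDTA-stripped) forms were used; after the apo titrations, 2 equiv Zn2+ added.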

| Structure (SMILES) | MIC [3] | IC50 [4] | IC50 [1] | Kd [2] | Kd [5] |
| --- | --- | --- | --- | --- | --- |
| N[C@@H](CN[C@@H](CN[C@@H](CC(=O)O)C(=O)O)C(=O)O)C(=O)O |  |  | 7 µM |  |  |
| NCc1ccc(C(=O)N[C@H]2Cc3cccc(C(=O)O)c3O[B-]2(O)O)cc1 |  |  | 0.029 µM |  |  |
| NCCN[C@H]1CC[C@H](CC(=O)N[C@H]2Cc3cccc(C(=O)O)c3OB2O)CC1 |  |  | 0.01 µM |  |  |
| C/C(=N\Nc1cccc2cccnc12)C(=O)O.Cl | > 64 µg/mL | 124 µM |  | 219 to 290 µM | 620 µM |
| O=C(O)[C@@H]1CS[C@H]2CS[C@H](CS)N21 |  |  | 23 µM |  |  |
| CC(C)(C)/C(=N\Nc1cccc2cccnc12)C(=O)O.Cl | 64 µg/mL | > 500 µM |  | 435 µM |  |
| C[C@H](CS)C(=O)N1CCC[C@H]1C(=O)O [CAPTOPRIL] |  | 390 µM |  | 12 to 14.1 µM |  |
| O=c1c2ccccc2[se]n1-c1ccccc1 [EBSELEN] |  |  | 0.38 µM |  |  |
| O=C([O-])CN(CCN(CC(=O)[O-])CC(=O)O)CC(=O)O.[Na+].[Na+] [EDETATE DISODIUM ANHYDROUS] |  | 17.2 µM |  | > 1000 µM |  |
| C[C@@H](O)[C@H]1C(=O)N2C(C(=O)O)=C(S[C@@H]3CN[C@H](C(=O)N(C)C)C3)[C@H](C)[C@H]12 [MEROPENEM] |  |  |  | 75 µM |  |
| O=C(O)CNC(=O)C(CS)Cc1ccccc1 (configuration not stated) [THIORPHAN] |  |  | 1.8 µM |  |  |

Further lines, with some results ahead:

| MIC [3] | IC50 [4] | Structure (SMILES) | IC50 [1] | Kd [2] | Kd [5] |
| --- | --- | --- | --- | --- | --- |
| > 64 µg/mL |  | CC(C)(C)/C(=N\Nc1ccccc1)C(=O)O |  | 438 µM |  |
| > 64 µg/mL | 82.3 µM | CCC/C(=N\Nc1cccc2cccnc12)C(=O)O.Cl |  | 221 µM |  |
| 32 µg/mL | > 500 µM | CCC/C(=N\Nc1cccc2ccccc12)C(=O)O |  | > 1000 µM |  |
| > 64 µg/mL |  | CCC/C(=N\Nc1cccnc1)C(=O)O.Cl |  | 703 µM |  |
| > 64 µg/mL |  | C/C(=N\Nc1cccnc1)C(=O)O.Cl |  | > 1000 µM |  |
| > 64 µg/mL |  | CC/C(=N\Nc1cccnc1)C(=O)O.Cl |  | > 1000 µM |  |
| > 64 µg/mL |  | CC/C(=N\Nc1ccccc1)C(=O)O |  | 191 µM |  |
| 64 µg/mL | 68.2 µM | CC/C(=N\Nc1cccc2cccnc12)C(=O)O.Cl |  | 275 µM |  |
| > 64 µg/mL |  | CCC/C(=N\Nc1ccccc1)C(=O)O |  | 188 µM |  |
| > 64 µg/mL | 94.6 µM | CC(C)(C)/C(=N\Nc1cccc2ccccc12)C(=O)O |  | 307 µM |  |
| > 64 µg/mL | 389 µM | C/C(=N\Nc1cccc2ccccc12)C(=O)O |  | 255 µM |  |
| > 64 µg/mL | 28.1 µM | CC/C(=N\Nc1cccc2ccccc12)C(=O)O |  | 449 µM |  |
| > 64 µg/mL |  | C/C(=N\Nc1ccccc1)C(=O)O |  | 168 µM |  |
| > 64 µg/mL |  | CC(C)(C)/C(=N\Nc1cccnc1)C(=O)O.Cl |  | > 1000 µM |  |
